Consider 14 compounds from ChEMBL document CHEMBL1141876, “Quinols as novel therapeutic agents. 2.(1) 4-(1-Arylsulfonylindol-2-yl)-4-hydroxycyclohexa-2,5-dien-1-ones and related agents as potent and selective antitumor agents” (2005).

What all share (type): functional
The test system of test [1] is Panel NCI-60 (60 carcinoma cell lines). Put plainly: Mean in vitro GI50 value against 60 human cancer cell line was determined.
Test [2] relates to HCT-116. Put plainly: Mean in vitro LC50 value against human HCT116 cell line was determined. As to conditions: read-out: LC50 (the source's name). The method, boiled down: (§1)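 NCI 60-cell-line screen. Cells seeded at densities suited to each line's growth and left drug-free for 24 h. Agents then added at five 10-fold dilutions, top concentration 100 μM, for 48 h. Cellular protein measured by sulforhodamine B colorimetry. LC50 read from these curves; for line 1 it is averaged across the 60 lines.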

The test system of test [3] is LOX IMVI. Kind of test: Mean in vitro LC50 value against human LOX IMVI cell line was determined. The note with it: read-out: LC50 (the source's name). The method, boiled down: as §1
For test [4], the system named is Panel NCI-60 (60 carcinoma cell lines). Kind of test: Mean in vitro LC50 value against 60 human cancer cell line was determined. The note with it: read-out: LC50 (the source's name). The method, boiled down:
as §1

For test [5], the system named is UACC-62. Put plainly: Mean in vitro LC50 value against human UACC-62 cell line was determined. The note with it: read-out: LC50 (the source's name). The method, boiled down:
as §1

Test [6] concerns RXF 393. Put plainly: Mean in vitro LC50 value against human RXF 393 cell line was determined. The note with it: read-out: LC50 (the source's name). The method, boiled down: as §1
In test [7] the test system is ACHN. Put plainly: Mean in vitro LC50 value against human ACHN cell line was determined. The note with it: read-out: LC50 (the source's name). The method, boiled down:
as §1

For test [8], the system named is UO-31. Kind of test: Mean in vitro LC50 value against human UO-31 cell line was determined. As to conditions: read-out: LC50 (the source's name). The method, boiled down: as §1
Test [9] concerns U-251. Kind of test: Mean in vitro LC50 value against human U251 cell line was determined. The note with it: read-out: LC50 (the source's name). The method, boiled down: as §1
Test [10] relates to CAKI-1. Put plainly: Mean in vitro LC50 value against human CAKI-1 cell line was determined. The note with it: read-out: LC50 (the source's name). The method, boiled down: as §1

Turning to `COc1ccc(S(=O)(=O)n2c(C3(O)C=CC(=O)C=C3)cc3ccccc32)cc1`, it took 160 nM to inhibit growth in [1] by half (GI50). The CC50 in test [2] came out at 110 nM; in test [3], 380 nM; in test [4], 6310 nM.
For the compound `O=C1C=CC(O)(c2cc3cc(F)ccc3n2S(=O)(=O)c2ccccc2)C=C1`, it took 66 nM to inhibit growth in test [1] by half (GI50). The CC50 in [2] worked out at 50 nM; in test [3] it was 63 nM; in test [4], 3230 nM.
For the compound `O=C1C=CC(O)(c2nc3ccccc3[nH]2)C=C1`, growth in test [1] was halved (GI50) at 870 nM. Further, the CC50 stood at 1860 nM in test [2], 1410 nM in [5] and 13200 nM in [4].
`CC(C)c1cc(C(C)C)c(S(=O)(=O)n2c(C3(O)C=CC(=O)C=C3)cc3ccccc32)c(C(C)C)c1`: growth in test [1] was halved (GI50) at 430 nM. The CC50 in [2] was 550 nM; in test [6] it was 780 nM; in test [4] it was 11200 nM.
As to `COc1ccc2c(c1)cc(C1(O)C=CC(=O)C=C1)n2S(=O)(=O)c1ccccc1`, growth in [1] was halved (GI50) at 130 nM. Moreover, the CC50 is 450 nM in test [7], 470 nM in test [3] and 6170 nM in test [4].
Consider `Cc1ccc(S(=O)(=O)n2c(C3(O)C=CC(=O)c4ccccc43)cc3ccccc32)cc1` (stereo not given), for which the GI50 (commonly the concentration giving 50% growth inhibition) in test [1] came out at 390 nM. Besides, the CC50 in test [2] was determined as 450 nM; in test [3] it was 720 nM; in test [4], 5620 nM.
Turning to `O=C1C=CC(O)(c2cc3ccccc3n2S(=O)(=O)c2ccc(F)cc2)C=C1`, the concentration for 50% growth inhibition (GI50) in test [1] worked out at 230 nM. For the same compound, the CC50 in test [8] is 630 nM; in [2], 360 nM; in [4] it was 7760 nM.
`O=C1C=CC(O)(c2cc3ccccc3[nH]2)C=C1` displayed a GI50 in [1] of 1380 nM. The results for the CC50 in test [2], in test [6] and in [4] were 5130 nM, 3390 nM and 24000 nM, respectively.
In turn, `O=C1C=CC(O)(c2cc3ccccc3n2S(=O)(=O)c2ccccc2)c2ccccc21` (stereo not given) came in with a concentration for 50% growth inhibition (GI50) in test [1] of 450 nM. Besides, the CC50 came to 790 nM in test [2], 780 nM in test [3] and 7760 nM in test [4].
As for `O=C1C=CC(O)(c2nc3ccccc3s2)C=C1`, growth in [1] was halved (GI50) at 230 nM. In addition, the CC50 worked out at 430 nM in [2], 580 nM in test [6] and 3390 nM in [4].
The compound `O=C1C=CC(O)(c2cc3ccc(F)cc3n2S(=O)(=O)c2ccccc2)C=C1` displayed a GI50 in [1] of 16 nM. Also, the CC50 in test [7] was 20 nM; in [2], less than 10 nM; in test [4] it was 2240 nM.
`O=C1C=CC(O)(c2cc3ccccc3n2S(=O)(=O)c2ccc3ccccc3c2)C=C1`: in [1], the GI50 came out at 190 nM. Besides, the figures for the CC50 in test [9], in test [2] and in [4] were 510 nM, 370 nM and 5620 nM, respectively.
Take `Cc1ccc(S(=O)(=O)n2c(C3(O)C=CC(=O)C=C3)cc3ccccc32)cc1`: in test [1], the GI50 was found to be 110 nM. For the same compound, the CC50 in test [2] came out at 48 nM; in test [3], 230 nM; in test [4], 7240 nM.
On to `O=C1C=CC(O)(c2cc3ccccc3n2S(=O)(=O)c2ccccc2)C=C1`, for which, in [1], growth was halved (GI50) at 39 nM. The CC50 in test [10] is 53 nM; in test [4], 2950 nM.
